Holding throughout (assay type): functional
The subject of assay [1] is Candida albicans. Briefly: Antimicrobial activity against Candida albicans SC5314 after 24 hrs by serial dilution method. The note with it: SC5314, 24 h. Put shortly: (§1)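 Broth serial dilution MIC in 96-well plates following NCCLS/CLSI methods. Compounds were dissolved in DMSO and serially diluted in growth medium, with incubation at 35 °C. […] C. parapsilosis 22019 served as the quality-control strain in each assay.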

Assay [2] relates to Candida albicans. Briefly: Antimicrobial activity against Candida albicans Y0109 after 24 hrs by serial dilution method. The note with it: Y0109, 24 h. Put shortly: as §1
Another assay has as its system Candida parapsilosis. Briefly: Antimicrobial activity against Candida parapsilosis 22019 after 24 hrs by serial dilution method. The note with it: Lodderomyces parapsilosis, 22019, 24 h. Put shortly: as §1
A further assay has as its system Cryptococcus neoformans. In words: Antimicrobial activity against Cryptococcus neoformans 32609 after 72 hrs by serial dilution method. The note with it: Cryptococcus neoformans, 32609, 72 h. Put shortly:
as §1

For another assay, the system named is Nakaseomyces glabratus. Briefly: Antimicrobial activity against Candida glabrata 537 after 24 hrs by serial dilution method. The note with it: Nakaseomyces glabratus, 537, 24 h. Put shortly:
as §1

The next assay deals with Aspergillus fumigatus. Briefly: Antimicrobial activity against Aspergillus fumigatus 7544 after 48 hrs by serial dilution method. The note with it: Aspergillus fumigatus, 7544, 48 h. Put shortly: as §1

Converted amounts (≈) assume the structure as drawn.

One may read the MIC as the least concentration at which growth counts as inhibited. A low value points to inhibition by little substance. In the case of `C[C@@H](N1CCn2nc(-c3ccc(F)nc3)nc2C1)[C@](O)(Cn1cncn1)c1ccc(F)cc1F`, the MIC against Candida albicans [1] was determined as 0.0156 µg/mL (≈ 0.0332 µM); in the assay on Candida albicans [2], 0.0625 µg/mL (≈ 0.133 µM); against Candida parapsilosis, 0.0625 µg/mL (≈ 0.133 µM); in the assay on Cryptococcus neoformans, 0.0312 µg/mL (≈ 0.0664 µM); against Nakaseomyces glabratus it was 0.0312 µg/mL (≈ 0.0664 µM); in the assay with Aspergillus fumigatus, 2 µg/mL (≈ 4.25 µM).
Consider `C[C@@H](N1CCn2nc(-c3cncc(F)c3)nc2C1)[C@](O)(Cn1cncn1)c1ccc(F)cc1F`, for which the MIC turned out to be 0.125 µg/mL (≈ 0.266 µM) in the assay with Candida albicans [1]; 0.125 µg/mL (≈ 0.266 µM) against Candida albicans [2]; 0.125 µg/mL (≈ 0.266 µM) against Candida parapsilosis; 0.125 µg/mL (≈ 0.266 µM) against Cryptococcus neoformans; 1 µg/mL (≈ 2.13 µM) against Nakaseomyces glabratus; 32 µg/mL (≈ 68 µM) with Aspergillus fumigatus.
In the case of `C[C@@H](N1CCn2nc(-c3cncc(C#N)c3)nc2C1)[C@](O)(Cn1cncn1)c1ccc(F)cc1F`, the MIC against Candida albicans [1] came out at 0.125 µg/mL (≈ 0.262 µM); against Candida albicans [2], 0.125 µg/mL (≈ 0.262 µM); in the assay with Candida parapsilosis, 0.25 µg/mL (≈ 0.524 µM); in the assay with Cryptococcus neoformans, 0.125 µg/mL (≈ 0.262 µM); in the assay with Nakaseomyces glabratus, 1 µg/mL (≈ 2.09 µM); against Aspergillus fumigatus it was 64 µg/mL (≈ 134 µM).
On to `COc1ccc(-c2nc3n(n2)CCN([C@H](C)[C@](O)(Cn2cncn2)c2ccc(F)cc2F)C3)cn1`, for which the MIC in the assay on Candida albicans [1] stood at 0.0625 µg/mL (≈ 0.13 µM); with Candida albicans [2], 0.125 µg/mL (≈ 0.259 µM); against Candida parapsilosis, 0.125 µg/mL (≈ 0.259 µM); in the assay with Cryptococcus neoformans, 0.25 µg/mL (≈ 0.518 µM); with Nakaseomyces glabratus it was 0.5 µg/mL (≈ 1.04 µM); against Aspergillus fumigatus, 32 µg/mL (≈ 66.3 µM).
For `Cc1ncc(-c2nc3n(n2)CCN([C@H](C)[C@](O)(Cn2cncn2)c2ccc(F)cc2F)C3)cn1`, the MIC in the assay with Candida albicans [1] amounted to 0.0625 µg/mL (≈ 0.134 µM); against Candida albicans [2] it was 0.125 µg/mL (≈ 0.267 µM); in the assay with Candida parapsilosis, 0.125 µg/mL (≈ 0.267 µM); in the assay with Cryptococcus neoformans, 0.125 µg/mL (≈ 0.267 µM); with Nakaseomyces glabratus, 0.25 µg/mL (≈ 0.535 µM); with Aspergillus fumigatus, 32 µg/mL (≈ 68.5 µM).
As to `COc1ncc(-c2nc3n(n2)CCN([C@H](C)[C@](O)(Cn2cncn2)c2ccc(F)cc2F)C3)cn1`, the MIC against Candida albicans [1] amounted to 0.0625 µg/mL (≈ 0.129 µM); in the assay on Candida albicans [2] it was 0.125 µg/mL (≈ 0.259 µM); against Candida parapsilosis, 0.25 µg/mL (≈ 0.517 µM); in the assay with Cryptococcus neoformans it was 0.5 µg/mL (≈ 1.03 µM); with Nakaseomyces glabratus, 0.25 µg/mL (≈ 0.517 µM); against Aspergillus fumigatus, 32 µg/mL (≈ 66.2 µM).
As to `C[C@@H](N1CCc2nc(Br)sc2C1)[C@](O)(Cn1cncn1)c1ccc(F)cc1F`, the MIC in the assay with Candida albicans [1] turned out to be 1 µg/mL (≈ 2.13 µM); against Candida albicans [2], 1 µg/mL (≈ 2.13 µM); in the assay with Candida parapsilosis, 1 µg/mL (≈ 2.13 µM); against Cryptococcus neoformans, 0.5 µg/mL (≈ 1.06 µM); against Nakaseomyces glabratus it was 1 µg/mL (≈ 2.13 µM); with Aspergillus fumigatus, 32 µg/mL (≈ 68 µM).
Consider `C[C@@H](N1CCc2nc(-c3ccc(Cl)cc3)sc2C1)[C@](O)(Cn1cncn1)c1ccc(F)cc1F`, for which the MIC in the assay with Candida albicans [1] is 0.5 µg/mL (≈ 0.996 µM); against Candida albicans [2], 1 µg/mL (≈ 1.99 µM); in the assay on Candida parapsilosis, 2 µg/mL (≈ 3.98 µM); against Cryptococcus neoformans, 1 µg/mL (≈ 1.99 µM); against Nakaseomyces glabratus, 1 µg/mL (≈ 1.99 µM); against Aspergillus fumigatus it was 32 µg/mL (≈ 63.7 µM).
Regarding `C[C@@H](N1CCc2nc(-c3ccc(C(F)(F)F)cc3)sc2C1)[C@](O)(Cn1cncn1)c1ccc(F)cc1F`, the MIC with Candida albicans [1] was found to be 1 µg/mL (≈ 1.87 µM); against Candida albicans [2], 2 µg/mL (≈ 3.73 µM); with Candida parapsilosis it was 2 µg/mL (≈ 3.73 µM); against Cryptococcus neoformans it was 2 µg/mL (≈ 3.73 µM); against Nakaseomyces glabratus, 1 µg/mL (≈ 1.87 µM); in the assay with Aspergillus fumigatus, 32 µg/mL (≈ 59.8 µM).
Take `COc1ccc(-c2nc3c(s2)CN([C@H](C)[C@](O)(Cn2cncn2)c2ccc(F)cc2F)CC3)cc1`: the minimum inhibitory concentration (MIC) was 1 µg/mL (≈ 2.01 µM) with Candida albicans [1]; 1 µg/mL (≈ 2.01 µM) in the assay with Candida albicans [2]; 0.5 µg/mL (≈ 1 µM) with Candida parapsilosis; 1 µg/mL (≈ 2.01 µM) against Cryptococcus neoformans; 1 µg/mL (≈ 2.01 µM) with Nakaseomyces glabratus; 16 µg/mL (≈ 32.2 µM) in the assay on Aspergillus fumigatus.
In the case of `Cc1ccc(-c2nc3c(s2)CN([C@H](C)[C@](O)(Cn2cncn2)c2ccc(F)cc2F)CC3)cc1`, the MIC was determined as 0.5 µg/mL (≈ 1.04 µM) in the assay with Candida albicans [1]; 1 µg/mL (≈ 2.08 µM) with Candida albicans [2]; 0.5 µg/mL (≈ 1.04 µM) in the assay on Candida parapsilosis; 0.5 µg/mL (≈ 1.04 µM) against Cryptococcus neoformans; 1 µg/mL (≈ 2.08 µM) in the assay with Nakaseomyces glabratus; 16 µg/mL (≈ 33.2 µM) with Aspergillus fumigatus.
`C[C@@H](N1CCc2nc(-c3ccc(F)cc3)sc2C1)[C@](O)(Cn1cncn1)c1ccc(F)cc1F`: the MIC with Candida albicans [1] came out at 1 µg/mL (≈ 2.06 µM); against Candida albicans [2] it was 1 µg/mL (≈ 2.06 µM); in the assay with Candida parapsilosis, 2 µg/mL (≈ 4.12 µM); against Cryptococcus neoformans, 1 µg/mL (≈ 2.06 µM); against Nakaseomyces glabratus it was 4 µg/mL (≈ 8.24 µM); in the assay on Aspergillus fumigatus, 16 µg/mL (≈ 33 µM).
`C[C@@H](N1CCc2nc(-c3ccc(Br)cc3)sc2C1)[C@](O)(Cn1cncn1)c1ccc(F)cc1F`: the MIC with Candida albicans [1] was found to be 1 µg/mL (≈ 1.83 µM); against Candida albicans [2] it was 1 µg/mL (≈ 1.83 µM); against Candida parapsilosis, 4 µg/mL (≈ 7.32 µM); in the assay on Cryptococcus neoformans it was 1 µg/mL (≈ 1.83 µM); against Nakaseomyces glabratus, 2 µg/mL (≈ 3.66 µM); with Aspergillus fumigatus, 16 µg/mL (≈ 29.3 µM).
With `CC(C)c1ccc(-c2nc3c(s2)CN([C@H](C)[C@](O)(Cn2cncn2)c2ccc(F)cc2F)CC3)cc1`, the MIC came out at 0.5 µg/mL (≈ 0.981 µM) with Candida albicans [1]; 1 µg/mL (≈ 1.96 µM) against Candida albicans [2]; 0.5 µg/mL (≈ 0.981 µM) in the assay on Candida parapsilosis; 1 µg/mL (≈ 1.96 µM) in the assay with Cryptococcus neoformans; 1 µg/mL (≈ 1.96 µM) in the assay with Nakaseomyces glabratus; 16 µg/mL (≈ 31.4 µM) with Aspergillus fumigatus.
Take `C[C@@H](N1CCc2nc(-c3cccc(Cl)c3)sc2C1)[C@](O)(Cn1cncn1)c1ccc(F)cc1F`: the MIC with Candida albicans [1] was 4 µg/mL (≈ 7.97 µM); with Candida albicans [2], 4 µg/mL (≈ 7.97 µM); against Candida parapsilosis, 2 µg/mL (≈ 3.98 µM); against Cryptococcus neoformans, 2 µg/mL (≈ 3.98 µM); against Nakaseomyces glabratus it was 4 µg/mL (≈ 7.97 µM); against Aspergillus fumigatus it was 32 µg/mL (≈ 63.7 µM).

(Values after ChEMBL document CHEMBL3259614, “Design, synthesis, and structure-activity relationship studies of novel fused heterocycles-linked triazoles with good activity and water solubility” (J Med Chem, 2014).)
